Screening data as filed in PubChem BioAssay.
RAM inhibit: blocks the yeast RAM network. hit rate 1.8% among 190,000. inhibition, % at 50 µM. S. cerevisiae dse1pr::URA3 reporter, 5-FOA growth OD615, 2 d; analog-sensitive cbk1-as2 kinase mutant strain;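 active = inhibition above a set limit, 3 SD over mean compound inhibition, cut at about 8.4% in these data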;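 also: 0% = DMSO-only wells with no growth and 100% = 10 µM 1-NA-PP1 full growth; inhibition rescues growth on 5-FOA so higher OD means more RAM inhibition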
Hck-Nef inh: human Hck-Nef kinase inhibition | Recombinant Hck-YEEI plus Nef, Z-Lyte FRET kinase assay | hit rate 0.68% among 220,000 | P08631 | inhibition, % at 20 µM;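 active = Hck-Nef kinase inhibition above about 50%, limit read from the data; inactive = inhibition below that limit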;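 also: 0% = DMSO with Hck plus Nef and 100% = Hck alone without Nef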
Target sequence (P08631 whole entry, looked up): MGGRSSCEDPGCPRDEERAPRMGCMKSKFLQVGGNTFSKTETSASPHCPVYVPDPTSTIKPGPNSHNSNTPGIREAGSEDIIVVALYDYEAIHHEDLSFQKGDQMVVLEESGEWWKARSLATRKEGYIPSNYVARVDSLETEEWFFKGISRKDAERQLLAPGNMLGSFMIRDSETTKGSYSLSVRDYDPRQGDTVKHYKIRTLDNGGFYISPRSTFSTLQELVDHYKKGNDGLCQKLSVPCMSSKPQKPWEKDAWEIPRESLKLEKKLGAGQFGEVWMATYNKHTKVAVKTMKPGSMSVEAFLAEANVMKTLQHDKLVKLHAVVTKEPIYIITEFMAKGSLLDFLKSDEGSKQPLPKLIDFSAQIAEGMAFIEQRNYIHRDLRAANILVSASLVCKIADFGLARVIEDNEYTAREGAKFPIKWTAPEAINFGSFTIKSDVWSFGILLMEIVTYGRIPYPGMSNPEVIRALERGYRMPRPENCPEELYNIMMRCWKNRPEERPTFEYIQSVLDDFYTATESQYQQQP
Arbovirus inh: antivirals against arbovirus infection; arbovirus infection cell-based antiviral screen; inhibition, % at 10 µM; hit rate 0.37% among 200,000; in the data active = inhibition above about 30%
WT yeast gro inh: growth inhibition of WT yeast, mitochondrial fusion screen. mitochondrial fusion phenotypic screen, WT strain. inhibition, % at 10 µM. hit rate 2.1% among 190,000; in the data active = inhibition above about 58%; tested in S. cerevisiae
NCF1 inh: inhibitors of human p47phox binding; P14598; hit rate 0.53% among 220,000; p47phox/p22phox peptide binding, fluorescence polarization, 2 h; inhibition, % at 24.7 µM; AID 1274;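 active = inhibition above about 30%, limit read from the data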;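 also: 0% = p47phox with labelled peptide and 100% = labelled peptide alone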
Calb biofilm kill: mixture kills Candida albicans biofilm cells. C. albicans biofilm persisters + clotrimazole, fluorescence viability; primary screen in compound mixtures of four per well. inhibition, % at 7.6 µM. hit rate 0.02% among 120,000. AID 1242;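 active = inhibition above 30.3% in the primary screen of four-compound pools, then above 30% when the compound was retested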;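 also: compounds exposed to preformed 24 h biofilms for 48 h; 0% = untreated biofilm control and 100% = clotrimazole plus chlorhexidine kill blank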
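Probe or stimulus – Clotrimazole 50 µg/mL co-treatment · System – C. albicans biofilms · Schedule – 24 h biofilm formation, then 48 h compound exposure, 37 °C · Evaluation – percent inhibition of biofilm viability · Technique – 2-h Alamar Blue fluorescence, 535/590 nm excitation/emission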
Numbers without * were called inactive; . = no result given. Shown are actives, neighbours in structure and some others; about 4.6% of the full set was active somewhere.

SMILES	RAM inhibit	Hck-Nef inh	Arbovirus inh	WT yeast gro inh	NCF1 inh	Calb biofilm kill
O=C(CSc1nc(C2CC2)nc2ccccc12)N1c2ccccc2Sc2ccccc21	0.8	8.0	-5.4	-2.0	-37.0	.
S=C(NCCc1ccccc1)N1CCn2cccc2C1c1cccnc1 (stereo not given)	1.4	12.1	1.4	10.1	-7.6	22.4
O=C(c1ccc(Br)cc1)c1sc(N2CCOCC2)nc1-c1ccccc1	9.4*	17.6	4.9	42.2	2.3	11.9
CCN(CCCNC(=O)CN(C)S(=O)(=O)c1ccc2c(c1)CCC(=O)N2)c1cccc(C)c1	0.1	1.8	0.6	-11.0	-10.8	.
Cc1sc2ncn(CC(=O)NCc3ccco3)c(=O)c2c1-c1ccc(F)cc1	0.6	28.3	-1.9	-9.9	-19.5	7.3
COc1ccc(C(=O)N2CCN(c3nc4cc(C)ccc4cc3C#N)CC2)c(OC)c1	0.1	3.5	17.7	19.3	-13.5	.
O=C(/C=C/c1cccc([N+](=O)[O-])c1)NCc1ccc2c(c1)OCO2	0.1	-1.1	-16.8	15.2	-1.9	12.3
CCc1cccc(C)c1NC(=O)CCCSc1nc2ccccc2s1	8.2	2.7	1.3	-3.3	-9.5	-0.6
COC(=O)C1=C(CSc2nc3ccccc3o2)NC(=O)NC1c1cc(C)ccc1C (stereo not given)	3.7	0.1	15.7	75.4*	-8.8	.
CC(NC(=S)NCCCN1CCOCC1)C1CC2CCC1C2 (stereo not given)	0.1	16.5	14.7	59.4*	-10.0	2.7
CC(=O)C1=NOC(CNC(=O)c2c(-c3ccccc3Cl)noc2C)C1 (stereo not given)	0.7	1.4	2.8	6.9	-4.6	.
CS(=O)(=O)c1ccc(C(=O)OCc2nnc(-c3ccccc3)o2)cc1[N+](=O)[O-]	3.2	32.8	-2.4	15.3	-3.6	29.3
CC1=NN(c2ccccc2)C(=O)/C1=C/c1cc2cc(C)ccc2nc1N1CCCCC1	1.4	0.8	29.3	71.1*	-13.7	.
CN(C)S(=O)(=O)c1cccc(NC(=O)COC(=O)c2cn(-c3ccccc3)nc2-c2ccccc2)c1	9.1*	1.8	-0.2	1.9	-25.8	-5.5
Cc1cc2nnc(SCC(=O)N3C(C)CCCC3C)n2c(N)n1 (stereo not given)	0.5	1.2	5.6	-0.3	53.6*	.
COc1ccc(-c2nc(C#N)c(NCc3cccnc3)o2)cc1OC	-1.4	2.1	0.9	-24.3	-18.1	.
O=C(CSCC(=O)N1CCCCC1)OCC(=O)c1c[nH]c2ccccc12	2.6	1.1	74.6*	-10.3	-6.2	.
CCOc1ccc(C(=O)Nc2ccc3c(c2)OCCO3)cc1OC	8.5*	16.3	0.6	-4.1	-13.1	.
CCCCCCN1C=CC=C/C1=C/C=C(C#N)C#N	5.4	-2.3	7.4	-22.9	-14.0	9.6
COc1ccc(C(C(=O)NC2CCCC2)N(Cc2ccccc2)C(=O)c2nsc(Cl)c2Cl)cc1 (stereo not given)	4.4	-0.8	-23.9	63.1*	-3.3	.
Cc1c(C)n(Cc2ccccc2)c2ccc(C(=O)OCCCN(C)C)cc12	0.8	22.0	-30.8	87.4*	-13.9	1.3
CCOC(=O)c1c(-c2ccc(C)cc2)csc1NC(=O)C1CC=CCC1C(=O)O (stereo not given)	3.3	0.1	35.4*	-25.9	-39.6	.
CC(C)n1c(=S)[nH]c2scc(-c3cccs3)c2c1=O	.	97.7*	.	.	1.6	23.0
C/C(=N\NC(=O)c1nnn(-c2nonc2N)c1COc1ccc(F)cc1)c1ccc(Cl)cc1	.	34.5	.	.	-0.9	22.9
Cc1nc2ccccc2n2c(O)c(CC(=O)O)cc12	1.4	-11.1	12.6	-2.7	34.9*	.
CC12COC3(C(=O)Nc4ccccc4)CC1CCC32C (stereo not given)	-0.9	16.6	-0.1	2.0	-9.7	9.8
COc1ccc(NC(=O)/C(Cl)=C(/Cl)S(=O)Cc2ccc(Cl)cc2)cn1 (stereo not given)	7.8	21.0	-33.7	91.0	-15.1	8.1
O/C(=C\c1nc2ccccc2nc1/C=C(\O)c1ccccc1)c1ccccc1	3.9	8.3	-6.5	73.6*	-10.7	9.2
COc1cccc2cccc(/C=N/n3cnnc3)c12	0.1	18.8	13.5	-7.9	-4.7	17.5
Cc1ccc(-n2c(O)c(C=NC3CCS(=O)(=O)C3)c3ccccc3c2=O)cc1 (stereo not given)	0.4	2.0	2.8	-21.2	51.2*	.
